Consider four molecules from ChEMBL document CHEMBL3871288, “Marine sponge alkaloids as a source of anti-bacterial adjuvants” (Bioorg Med Chem Lett, 2016).

In experiment [1] the test system is Staphylococcus aureus. The experiment in a line: Antibiofilm activity against methicillin-resistant Staphylococcus aureus BAA-1685 after 24 hrs by crystal violet staining based assay. The class given is functional. Particulars: BAA-1685, 24 h.
Experiment [2] deals with Acinetobacter baumannii. Briefly: Antibiofilm activity against Acinetobacter baumannii ATCC 19606 after 24 hrs by crystal violet staining based assay. Type of experiment: functional. Particulars: ATCC 19606, 24 h.
For experiment [3], the system named is Acinetobacter baumannii. Briefly: Antibiofilm activity against Acinetobacter baumannii ATCC 19606 at 50 uM after 24 hrs by crystal violet staining based assay relative to control. Type of experiment: functional. The conditions noted are these: ATCC 19606, 24 h.
In experiment [4] the test system is Staphylococcus aureus. The experiment in a line: Potentiation of oxacillin-induced antibacterial activity against methicillin-resistant Staphylococcus aureus BAA-1556 assessed as oxacillin MIC at 10 uM measured after 16 to 18 hrs by serial dilution assay (reference value: 32 ug/ml). Type of experiment: functional.
The test system of experiment [5] is Staphylococcus aureus. The experiment in a line: Potentiation of oxacillin-induced antibacterial activity against methicillin-resistant Staphylococcus aureus BAA-1556 assessed as oxacillin MIC at 5 uM measured after 16 to 18 hrs by serial dilution assay (reference value: 32 ug/ml). The class given is functional.
In experiment [6] the test system is Acinetobacter baumannii. Briefly: Potentiation of meropenem-induced antibacterial activity against Acinetobacter baumannii AB5075 assessed as meropenem MIC at 10 uM measured after 16 to 18 hrs by serial dilution assay (reference value: 32 ug/ml). Type of experiment: functional.
Experiment [7] relates to Staphylococcus aureus. Briefly: Potentiation of oxacillin-induced antibacterial activity against methicillin-resistant Staphylococcus aureus BAA-1556 assessed as oxacillin MIC at 40 uM measured after 16 to 18 hrs by serial dilution assay (reference value: 32 ug/ml). The class given is functional.
In experiment [8] the test system is Staphylococcus aureus. Briefly: Potentiation of vancomycin-induced antibacterial activity against vancomycin intermediate Staphylococcus aureus ATCC 700699 assessed as vancomycin MIC at 25 uM measured after 16 to 18 hrs by serial dilution assay (reference value: 8 ug/ml). The conditions noted are these: Mu50. Type of experiment: functional. The essentials:
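Vancomycin MIC was measured against vancomycin-intermediate S. aureus ATCC 700699 with the alkaloid co-dosed at a fixed concentration. Levels used across the series were 25 and 50 µM.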

In experiment [9] the test system is Staphylococcus aureus. Briefly: Potentiation of oxacillin-induced antibacterial activity against methicillin-resistant Staphylococcus aureus BAA-1556 assessed as oxacillin MIC at 25 uM measured after 16 to 18 hrs by serial dilution assay (reference value: 32 ug/ml). Type of experiment: functional.
The subject of experiment [10] is Staphylococcus aureus. The experiment in a line: Potentiation of oxacillin-induced antibacterial activity against methicillin-resistant Staphylococcus aureus NE481 assessed as oxacillin MIC at 25 uM measured after 16 to 18 hrs by serial dilution assay (reference value: 1 ug/ml).
For experiment [11], the system named is Staphylococcus aureus. Briefly: Potentiation of oxacillin-induced antibacterial activity against methicillin-resistant Staphylococcus aureus harboring vraR mutant assessed as oxacillin MIC at 25 uM measured after 16 to 18 hrs by serial dilution assay. Type of experiment: functional.
The subject of the next experiment is Pseudomonas aeruginosa. The experiment in a line: Antibiofilm activity against Pseudomonas aeruginosa PA14 after 24 hrs by crystal violet staining based assay. Particulars: PA14, 24 h. Type of experiment: functional.
For experiment [12], the system named is Acinetobacter baumannii. The experiment in a line: Antibiofilm activity against Acinetobacter baumannii ATCC 19606 at 100 uM after 24 hrs by crystal violet staining based assay relative to control. Type of experiment: functional. Particulars: ATCC 19606, 24 h.
Experiment [13] deals with Staphylococcus aureus. The experiment in a line: Potentiation of oxacillin-induced antibacterial activity against methicillin-resistant Staphylococcus aureus BAA-1556 assessed as oxacillin MIC at 50 uM measured after 16 to 18 hrs by serial dilution assay (reference value: 32 ug/ml). The class given is functional.
In experiment [14] the test system is Staphylococcus aureus. The experiment in a line: Potentiation of vancomycin-induced antibacterial activity against vancomycin intermediate Staphylococcus aureus ATCC 700699 assessed as vancomycin MIC at 50 uM measured after 16 to 18 hrs by serial dilution assay (reference value: 8 ug/ml). The class given is functional. The conditions noted are these: Mu50.
Experiment [15] concerns Staphylococcus aureus. The experiment in a line: Ratio of oxacillin MIC for methicillin-resistant Staphylococcus aureus BAA-1556 in presence of test compound to oxacillin MIC for methicillin-resistant Staphylococcus aureus harboring vraR mutant in presence of test compound. Type of experiment: functional.

One may read the IC50 as the concentration needed to halve the response being measured. Regarding `Nc1ncc([C@@H]2[C@@H](CNC(=O)c3cc(Br)c[nH]3)[C@H](CNC(=O)c3cc(Br)c[nH]3)[C@H]2c2cnc(N)[nH]2)[nH]1`, the IC50 in the experiment with Staphylococcus aureus [1] turned out to be 37.6 µM; in the experiment with Acinetobacter baumannii [2], 30.5 µM.
What is called inhibition is the percentage by which the read-out fell short of the control. Low readings indicate a weak effect, high ones a strong effect. Broadly, the MIC is the least concentration at which growth counts as inhibited. For `Nc1ncc([C@@H]2[C@@H](CNC(=O)c3cc(Br)c(Br)[nH]3)[C@H](CNC(=O)c3cc(Br)c(Br)[nH]3)[C@H]2c2cnc(N)[nH]2)[nH]1`, the IC50 is 15.3 µM with Staphylococcus aureus [1] and greater than 50 µM in the experiment with Acinetobacter baumannii [2]. This molecule registered an inhibition at 50 µM in the experiment with Acinetobacter baumannii [3] of 48%. The MIC in the experiment with Staphylococcus aureus [4] was determined as 2 µg/mL; in the experiment with Staphylococcus aureus [5], 8 µg/mL; in the experiment with Acinetobacter baumannii [6] it was 8 µg/mL.
`Nc1nc([C@@H]2c3[nH]c(N)nc3C[C@H](CNC(=O)c3cc(Br)c[nH]3)[C@H]2CNC(=O)c2cc(Br)c(Br)[nH]2)c[nH]1` [BROMOAGELIFERIN]: the IC50 with Staphylococcus aureus [1] worked out at 10.6 µM; in the experiment on Acinetobacter baumannii [2], 28.3 µM. Moreover, the MIC was determined as 2 µg/mL in the experiment with Staphylococcus aureus [4], 16 µg/mL in the experiment with Staphylococcus aureus [5] and 8 µg/mL with Acinetobacter baumannii [6].
For `Nc1ncc(/C=C/CNC(=O)c2cc(Br)c(Br)[nH]2)[nH]1` [OROIDIN], the IC50 is 77.3 µM in the experiment on Staphylococcus aureus [1], 166 µM in the experiment with Pseudomonas aeruginosa and greater than 100 µM in the experiment on Acinetobacter baumannii [2]. The MIC in the experiment with Staphylococcus aureus [7] is 2 µg/mL; in the experiment with Staphylococcus aureus [8] it was 4 µg/mL; in the experiment on Staphylococcus aureus [9], 8 µg/mL; in the experiment with Staphylococcus aureus [10], 0.5 µg/mL; with Staphylococcus aureus [11], 2 µg/mL; in the experiment with Staphylococcus aureus [13], 0.5 µg/mL. Further, the MIC with Staphylococcus aureus [14] was found to be 2 µg/mL. In the experiment with Acinetobacter baumannii [12], the inhibition at 100 µM was determined as 29%. In addition, in the experiment on Staphylococcus aureus [15], the Ratio was determined as 4.
